The list is not random: actives were taken first. Their share in the collection is about 2%.
SUMO1 PPI mod – modulators of SUMO1 protein-protein interactions, primary screen, biochemical, uHTS; Small ubiquitin-related modifier 1 (Homo sapiens), P63165; SUMO1 binding to a labelled peptide, TR-FRET, 1 h; inhibition, % at 20 µM; 0.33% of 360,000 active; AID 602429, 2012; in the data active = inhibition above about 37%
Target sequence (P63165 whole entry, looked up): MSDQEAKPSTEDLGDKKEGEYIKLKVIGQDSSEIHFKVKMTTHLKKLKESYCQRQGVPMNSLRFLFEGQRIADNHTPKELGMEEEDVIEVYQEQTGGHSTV
CSN deneddyl inh – inhibitors of CSN-mediated cullin deneddylation, primary screen, biochemical, fluorescence polarization, uHTS; Purified CSN, SCF-Nedd8-OG deneddylation; inhibition, % at 12.5 µM; 0.38% of 360,000 active;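 active = pattern-corrected inhibition above about 35%, with an unprinted fluorescence ratio check between 0.5 and 1.5, limit read from the data, passing the limit was not always enough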
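Assay system: HEK293T-derived human Csn5 enzyme; quantity: 0.24 nM enzyme; medium: Tris/NaCl/DTT buffer, pH 7.5; also added: substrate SCFSkp2-Nedd8OG, 10 nM; doses: 12.5 µM compound; schedule: 90 min reaction at room temperature; signal: FP; read-out: % inhibition of substrate cleavage by Csn5; benchmarks: substrate-only high control, full reaction low control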
DNMT1 inh – human DNMT1 methyltransferase inhibitors, primary screen, biochemical, molecular beacon, fluorescence, HinP1I cleavage, uHTS | 0.83% of 360,000 active | inhibition (reported as % activation of signal), % at 10 µM; in the data active = inhibition above about 50%
STEP inh – STEP phosphatase inhibitors, primary screen, biochemical, fluorescence intensity, uHTS; Tyrosine-protein phosphatase non-receptor type 5 (Homo sapiens), P54829; recombinant STEP, OMFP fluorogenic substrate; inhibition, % at 20 µM; 0.25% of 360,000 active;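 active = inhibition at 20 µM, scaled per plate between control wells, above about 37%, limit read from the data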
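Material: STEP (striatal-enriched tyrosine phosphatase) enzyme, cell-free | Medium: 50 mM Bis-Tris pH 6.0 with 2.5 mM DTT and 0.005% Tween 20 | Read-out: Percent inhibition scaled to no-enzyme and uninhibited-enzyme controls, plate-pattern corrected | Signal: Fluorescence read at 480 nm ex / 540 nm em | Times: 20 min reaction, room temperature, in the dark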
LMPTP block – LMPTP phosphatase inhibitors, primary screen, biochemical, fluorescence intensity, uHTS; Low molecular weight phosphotyrosine protein phosphatase (Homo sapiens), P24666; recombinant LMPTP-A, OMFP fluorogenic substrate; inhibition, % at 20 µM; 0.22% of 360,000 active;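 active = compounds that cut the enzyme signal by at least half of the control window in the single-dose screen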
Target sequence (P24666 whole entry, looked up): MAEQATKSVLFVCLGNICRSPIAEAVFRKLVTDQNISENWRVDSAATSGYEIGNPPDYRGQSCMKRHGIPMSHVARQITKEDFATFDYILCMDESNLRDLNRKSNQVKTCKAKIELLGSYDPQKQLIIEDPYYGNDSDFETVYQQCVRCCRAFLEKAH
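Assay system: LMPTP-A, protein tyrosine phosphatase of low molecular weight / Medium: pH 6.0 Bis-Tris buffer with DTT and Triton X-100 / Schedule: 50 min enzyme reaction at room temperature, protected from light / Measured by: endpoint fluorescence intensity from OMFP dephosphorylation / Read-out basis: % inhibition relative to no-enzyme and uninhibited control wells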
Scp-1 inhibitor – Scp-1 phosphatase inhibitors, primary screen, biochemical, colorimetric, uHTS; Carboxy-terminal domain RNA polymerase II polypeptide A small phosphatase 1 (Homo …; Recombinant Scp1, phosphopeptide, malachite green phosphate absorbance; inhibition, % at 20 µM; 0.88% of 340,000 active; AID 493091, 2011;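 active = inhibition above about 50% at 20 µM, limit read from the data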
Target sequence (Q9GZU7 76-261 limits assumed): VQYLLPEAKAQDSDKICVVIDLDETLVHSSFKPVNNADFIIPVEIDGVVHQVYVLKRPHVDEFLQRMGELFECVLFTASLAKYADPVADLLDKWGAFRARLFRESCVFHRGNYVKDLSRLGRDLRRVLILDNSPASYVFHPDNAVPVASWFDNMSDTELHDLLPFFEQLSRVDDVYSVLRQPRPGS
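Test system: SCP-1 phosphatase catalytic domain, residues 76-261 | Compound dosing: One concentration, 20 µM, with 1.0% DMSO | Schedule: 45 min room-temperature reaction, 5 min colour, 30 min stabiliser | Detection: Absorbance at 630 nm | Read-out basis: % inhibition of SCP-1 phosphate liberation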
Beacon interf DR – spectral interference with molecular beacon fluorescence, dose response, artefact control for DNMT1 inhibitor project, biochemical, fluorescent molecular beacon; shares compounds with DNMT1 inh; spectral interference counter-screen; IC50, µM; 200 tested, under 10 active; call rule not given here
DNMT1 inh conf – DNMT1 methyltransferase inhibitor retest, confirmation, biochemical, molecular beacon, fluorescence, single concentration; DNMT1 molecular beacon HinP1I cleavage; 8% of 2,300 active; shares compounds with DNMT1 inh; inhibition, % at 10 µM; AID 602385, 2012;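 active = average inhibition of at least 30% in the single-concentration confirmation test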
Beacon interf – beacon fluorescence artifact counter-screen; shares compounds with DNMT1 inh; DNMT1 molecular beacon spectral interference counterscreen, fluorescence 485/520; activation (fluorescence interference), % at 10 µM; 1% of 2,300 active; AID 602387;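 active = activation of at least 30% at 10 µM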;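 note: DNMT1 catalytic domain with a HinP1I cleavage step and a FAM/dabcyl DNA beacon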
Hits are given with their value; n = inactive; x = no result given.

SMILES	SUMO1 PPI mod	CSN deneddyl inh	DNMT1 inh	STEP inh	LMPTP block	Scp-1 inhibitor	DNMT1 inh conf	Beacon interf	others
Cc1cc(NC2CCCCC2)nc2ccccc12	n	n	n	n	n	n	x	x
O=C(/C=C/c1ccncc1)c1cc(Cl)ccc1O	n	n	n	n	n	n	x	x
Cc1ccc(-c2ccc(/C=N\NC(=O)c3cc4c(ccc5ccccc54)o3)o2)cc1[N+](=O)[O-]	n	n	72	n	n	n	n	n
O=C(CSc1nnc2ccccn12)Nc1cccc(-c2nc3ccccc3s2)c1	n	n	61	n	n	n	n	n
Nc1cc(S(=O)(=O)Nc2ccc(Cl)cc2)ccc1N1CCOCC1	n	n	169	n	n	n	n	n
COc1ccccc1CNc1nc(NCc2ccccc2)nc2ccsc12	n	n	n	n	n	x	x	x
CN(C(=O)C1Cc2c(-c3ccccc3Oc3ccccc3)ccnc2O1)c1ccccc1 (stereo not drawn)	n	n	76	n	n	x	n	n
Cc1c2ccccc2c(C)c2c1ccc1ccccc12	n	n	n	n	n	n	x	x
Cc1ccc(-c2cc(-c3ccco3)c(C#N)c(=O)[nH]2)cc1	n	n	58	n	49	n	n	n
O=C(NCCCc1ccccc1)C1CC(=O)N(c2ccc3c(c2)OCCO3)C1 (stereo not drawn)	n	n	n	n	n	n	x	x
O=C(CC1(CC(=O)N2CCOCC2)CCCC1)Nc1ccccc1	n	n	n	n	n	n	x	x
Cc1noc(C)c1C(=O)OC(C)C(=O)Nc1ccc(S(=O)(=O)NC(C)C)cc1 (stereo not drawn)	n	n	n	n	n	n	x	x
CN(c1ccccc1)S(=O)(=O)c1cc(C(=O)OCC(=O)c2c(N)n(C)c(=O)n(C)c2=O)ccc1Cl	n	n	n	n	n	n	x	x
CCN(CC)c1nc(N)c2c(N)nc(OC)cc2c1C#N	52	n	81	n	n	n	n	n
COc1cc2c(C#N)c(N3CCCCC3)nc(N)c2c(N)n1	52	n	65	n	n	n	n	n
CCOc1cc(/C=C/c2cccc[n+]2C)ccc1OCC(=O)Nc1ccc(C)cc1	n	n	n	n	n	n	x	x
COc1ccccc1N(CC(=O)NC1CCCCC1)C(=O)CCC(=O)Nc1nccs1	n	n	n	n	n	n	x	x
CCCc1nc2ccccc2c(C(=O)OCC(=O)N2CCc3ccccc32)c1CC	n	n	n	n	n	n	x	x
CCN(CC)S(=O)(=O)c1ccc(-c2nnc(SCC(=O)N3CCc4ccccc43)o2)cc1	n	n	54	n	n	n	n	n
CCOC(=O)C1CCN(CC(=O)Nc2ccc(S(=O)(=O)N3CCC(C)CC3)cc2)CC1	n	n	n	n	n	n	x	x
Cn1c(-c2cccc(OCc3ccccc3)c2)nc2c1c(=O)[nH]c(=O)n2Cc1ccccc1	n	n	57	n	n	n	n	n
Fc1cc(F)c2nc(Nc3nc4cc5c(cc4s3)OCO5)sc2c1	83	n	72	n	n	n	n	n
CN(Cc1ccccc1)C(=O)[C@@H]1CCCN1C(=O)[C@@H]1CCCN1C(=O)c1cccs1	n	n	x	x	n	x	x	x
Cc1ccc(-c2cc(C(F)F)nc3sc4c(=O)[nH]cnc4c23)cc1	n	n	61	n	n	n	n	n
C=CCn1c(SCC(=O)Nc2ccc3c(c2)OCO3)nnc1-c1ccccc1	n	n	52	n	n	n	n	n
SMILES	SUMO1 PPI mod	CSN deneddyl inh	DNMT1 inh	STEP inh	LMPTP block	Scp-1 inhibitor	DNMT1 inh conf	Beacon interf	others
C=CCn1c(COc2ccccc2-c2ccccc2)nnc1SCC(=O)NC(=O)NCc1ccco1	n	n	n	n	n	n	x	x
CCOc1cc(C(=O)N(C)Cc2cc3cc(OC)ccc3[nH]c2=O)cc(OCC)c1OCC	n	n	n	n	n	n	x	x
CCCCN(C(=O)c1cccc(-n2cccc2)c1)c1c(N)n(CCC)c(=O)[nH]c1=O	n	n	62	n	n	70	n	n
COc1ccc(-c2nnc3ccc(SCC(=O)NCc4ccco4)nn23)cc1	n	n	n	n	n	n	x	x
O=C(N/N=C\c1ccc(Br)o1)C1COc2ccccc2O1 (stereo not drawn)	n	n	51	n	n	n	n	n
COc1ccc(-c2nn(-c3ccccc3)cc2C2CC(c3cccs3)=NN2C(=O)CCC(=O)O)cc1 (stereo not drawn)	n	n	n	n	n	n	x	x
O=S(=O)(Cc1noc(-c2ccc(Cl)cc2)n1)Cc1ccco1	n	38	83	n	n	n	n	n
COc1ccc(-c2ccc(C#N)c(SCC(=O)Nc3sc4c(c3C#N)CCC4)n2)cc1OC	n	n	61	n	n	n	n	n
C/C(=N\NC(=O)c1ccc2c(c1)OCO2)c1ccc(O)cc1	n	n	81	n	n	n	n	n
C=CCn1c(SCC(=O)Nc2ccc(-c3nc4ccc(C)cc4s3)cc2)nnc1-c1ccccc1	n	n	74	n	n	61	n	n
Cc1ccc(C(=O)NCCCNCCCN(C)C)cn1	n	n	53	n	n	n	n	n
COc1ccc(C(=O)C2CCCN(C(=O)Cn3nc(C)cc3C)C2)cc1F (stereo not drawn)	n	n	n	n	n	n	x	x
Cc1cc(C)cc(OCc2nc3ncc(Br)cc3[nH]2)c1	n	n	59	n	n	n	n	n
C/C(=N\NC(=O)c1ccccc1)c1ccc2c(c1)OCO2	n	n	n	n	n	n	x	x
CCOC(=O)c1cc(-c2ccc(C)cc2)n(CC(=O)NCc2ccco2)c1C	n	n	50	n	n	n	n	n
CC(=C\C(=O)O)/C(=C/c1ccc(C)o1)C(=O)O	n	n	78	n	n	56	n	n
COc1ccc(CNC(=O)C2CC(c3ccccc3C(F)(F)F)=NO2)cc1 (stereo not drawn)	n	n	72	n	n	n	n	n

Screens deposited in PubChem BioAssay by Sanford-Burnham Center for Chemical Genomics.
